Measured values from the M2OR odorant receptor database.
Substitutions are numbered along the chain they refer to.

What was measured:
Conditions in all cases: stereoisomer not certain
OR4S2 (Homo sapiens) = molecular target: T1, OR4S2 (Homo sapiens) (UniProt Q8NH73)
T1 sequence (whole entry): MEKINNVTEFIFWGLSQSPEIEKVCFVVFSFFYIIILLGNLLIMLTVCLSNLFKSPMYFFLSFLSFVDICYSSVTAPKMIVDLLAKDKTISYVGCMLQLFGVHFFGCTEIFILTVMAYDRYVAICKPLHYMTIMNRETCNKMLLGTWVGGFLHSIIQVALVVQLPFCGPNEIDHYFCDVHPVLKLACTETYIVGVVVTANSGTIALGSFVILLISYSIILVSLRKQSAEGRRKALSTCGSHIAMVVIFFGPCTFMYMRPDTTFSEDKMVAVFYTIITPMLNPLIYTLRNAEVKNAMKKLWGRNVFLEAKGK
In short: (§1)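 Each entry records the cell line, G-protein, co-transfected protein and tags used. Methods varied with the source, often transient luciferase assays in mammalian cell lines. A receptor–molecule pair is called responsive (active) if the original authors judged its signal statistically different from baseline and non-responsive (inactive) otherwise.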

OR4X1 (Homo sapiens) = molecular target: T2, OR4X1 (Homo sapiens) (UniProt Q8NH49)
T2 sequence (whole entry): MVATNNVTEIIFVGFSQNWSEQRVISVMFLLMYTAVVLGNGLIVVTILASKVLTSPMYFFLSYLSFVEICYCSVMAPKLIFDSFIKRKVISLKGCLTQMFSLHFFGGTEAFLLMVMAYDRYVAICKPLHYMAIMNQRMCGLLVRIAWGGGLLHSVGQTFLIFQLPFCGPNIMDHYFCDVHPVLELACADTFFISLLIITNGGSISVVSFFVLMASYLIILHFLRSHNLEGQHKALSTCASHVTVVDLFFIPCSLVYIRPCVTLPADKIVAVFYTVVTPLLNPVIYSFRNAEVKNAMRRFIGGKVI
In short: as §1

OR4X2 (Homo sapiens) = molecular target: T3, OR4X2 (Homo sapiens) (UniProt Q8NGF9)
T3 sequence (whole entry): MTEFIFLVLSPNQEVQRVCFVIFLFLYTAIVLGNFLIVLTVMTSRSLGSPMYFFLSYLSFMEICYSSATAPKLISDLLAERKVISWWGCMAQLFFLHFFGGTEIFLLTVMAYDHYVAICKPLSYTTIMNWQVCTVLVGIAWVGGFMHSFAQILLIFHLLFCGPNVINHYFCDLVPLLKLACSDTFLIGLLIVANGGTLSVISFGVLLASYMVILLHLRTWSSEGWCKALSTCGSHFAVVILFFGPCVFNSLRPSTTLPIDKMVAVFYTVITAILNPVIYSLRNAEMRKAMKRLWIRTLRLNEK
In short: as §1

OR51A2 (Homo sapiens) = molecular target: T4, OR51A2 (Homo sapiens) (UniProt Q8NGJ7)
T4 sequence (whole entry): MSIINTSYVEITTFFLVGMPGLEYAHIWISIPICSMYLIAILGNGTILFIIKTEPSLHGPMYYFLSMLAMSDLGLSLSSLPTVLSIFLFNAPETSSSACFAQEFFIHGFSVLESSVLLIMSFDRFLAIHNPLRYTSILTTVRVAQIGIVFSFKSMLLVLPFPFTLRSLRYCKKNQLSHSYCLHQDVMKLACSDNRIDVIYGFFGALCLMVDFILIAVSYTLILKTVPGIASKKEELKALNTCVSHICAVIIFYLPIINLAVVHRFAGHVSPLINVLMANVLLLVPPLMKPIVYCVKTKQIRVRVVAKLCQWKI
In short: as §1

OR51A4 (Homo sapiens) = molecular target: T5, OR51A4 (Homo sapiens) (UniProt Q8NGJ6)
T5 sequence (whole entry): T4 sequence (whole entry) with G59E, T94I, S97N, S167N, P227L, E235Q, G267R, M288T, K289N, W311R
In short: as §1

OR51A7 (Homo sapiens) = molecular target: T6, OR51A7 (Homo sapiens) (UniProt Q8NH64)
T6 sequence (whole entry): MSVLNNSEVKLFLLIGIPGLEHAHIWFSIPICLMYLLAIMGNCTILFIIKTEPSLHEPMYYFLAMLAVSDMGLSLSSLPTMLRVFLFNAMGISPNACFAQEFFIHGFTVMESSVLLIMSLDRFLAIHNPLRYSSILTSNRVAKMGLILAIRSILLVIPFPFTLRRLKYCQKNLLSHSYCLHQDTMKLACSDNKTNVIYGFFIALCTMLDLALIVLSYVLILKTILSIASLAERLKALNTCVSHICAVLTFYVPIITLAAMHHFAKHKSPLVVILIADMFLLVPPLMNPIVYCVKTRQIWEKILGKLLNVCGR
In short: as §1

OR51B2 (Homo sapiens) = molecular target: T7, OR51B2 (Homo sapiens) (UniProt Q9Y5P1)
T7 sequence (whole entry): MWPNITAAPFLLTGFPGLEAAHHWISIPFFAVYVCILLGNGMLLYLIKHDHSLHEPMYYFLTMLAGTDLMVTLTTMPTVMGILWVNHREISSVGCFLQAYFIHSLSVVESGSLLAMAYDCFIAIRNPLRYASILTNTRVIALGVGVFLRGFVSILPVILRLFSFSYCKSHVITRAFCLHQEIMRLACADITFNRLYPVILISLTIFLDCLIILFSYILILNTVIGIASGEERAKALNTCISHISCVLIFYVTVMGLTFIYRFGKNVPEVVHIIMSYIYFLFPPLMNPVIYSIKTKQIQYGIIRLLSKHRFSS
In short: as §1

OR51B4 (Homo sapiens) = molecular target: T8, OR51B4 (Homo sapiens) (UniProt Q9Y5P0)
T8 sequence (whole entry): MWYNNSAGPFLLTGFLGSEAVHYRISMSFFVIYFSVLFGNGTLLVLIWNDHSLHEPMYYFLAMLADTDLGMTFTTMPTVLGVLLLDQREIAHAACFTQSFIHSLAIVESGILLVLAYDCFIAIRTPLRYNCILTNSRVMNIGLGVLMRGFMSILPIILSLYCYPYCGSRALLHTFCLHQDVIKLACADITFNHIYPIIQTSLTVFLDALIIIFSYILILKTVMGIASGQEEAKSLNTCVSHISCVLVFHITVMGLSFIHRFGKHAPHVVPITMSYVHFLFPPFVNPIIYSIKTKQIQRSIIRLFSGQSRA
In short: as §1

OR51B5 (Homo sapiens) = molecular target: T9, OR51B5 (Homo sapiens) (UniProt Q9H339)
T9 sequence (whole entry): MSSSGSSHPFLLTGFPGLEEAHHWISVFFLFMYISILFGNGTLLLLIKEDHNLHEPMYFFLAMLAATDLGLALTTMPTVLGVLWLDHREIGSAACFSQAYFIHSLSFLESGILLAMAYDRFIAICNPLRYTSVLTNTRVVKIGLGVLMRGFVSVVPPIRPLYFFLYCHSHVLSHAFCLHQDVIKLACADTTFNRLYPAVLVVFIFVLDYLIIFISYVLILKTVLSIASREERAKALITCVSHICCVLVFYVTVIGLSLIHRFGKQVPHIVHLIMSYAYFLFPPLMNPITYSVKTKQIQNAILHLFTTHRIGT
In short: as §1

OR51B6 (Homo sapiens) = molecular target: T10, OR51B6 (Homo sapiens) (UniProt Q9H340)
T10 sequence (whole entry): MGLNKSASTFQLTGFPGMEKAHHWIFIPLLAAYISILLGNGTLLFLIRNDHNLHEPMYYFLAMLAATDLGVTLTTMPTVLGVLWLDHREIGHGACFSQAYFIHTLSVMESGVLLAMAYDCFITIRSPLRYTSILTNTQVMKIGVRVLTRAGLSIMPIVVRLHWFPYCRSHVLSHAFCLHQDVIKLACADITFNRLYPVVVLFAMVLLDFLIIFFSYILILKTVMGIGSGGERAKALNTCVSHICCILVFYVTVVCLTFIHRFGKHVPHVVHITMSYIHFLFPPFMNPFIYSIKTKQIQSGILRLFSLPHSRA
In short: as §1

OR51D1 (Homo sapiens) = molecular target: T11, OR51D1 (Homo sapiens) (UniProt Q8NGF3)
T11 sequence (whole entry): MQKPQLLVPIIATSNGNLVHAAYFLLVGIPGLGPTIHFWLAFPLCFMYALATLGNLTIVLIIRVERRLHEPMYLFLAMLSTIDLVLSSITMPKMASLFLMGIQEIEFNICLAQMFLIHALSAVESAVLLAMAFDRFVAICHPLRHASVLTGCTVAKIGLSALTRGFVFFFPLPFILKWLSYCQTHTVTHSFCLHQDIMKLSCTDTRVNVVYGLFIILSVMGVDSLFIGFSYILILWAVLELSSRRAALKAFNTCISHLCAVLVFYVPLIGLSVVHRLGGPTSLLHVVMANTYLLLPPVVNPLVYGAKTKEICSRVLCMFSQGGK
In short: as §1

OR51E1 (Homo sapiens) = molecular target: T12, OR51E1 (Homo sapiens) (UniProt Q8TCB6)
T12 sequence (whole entry): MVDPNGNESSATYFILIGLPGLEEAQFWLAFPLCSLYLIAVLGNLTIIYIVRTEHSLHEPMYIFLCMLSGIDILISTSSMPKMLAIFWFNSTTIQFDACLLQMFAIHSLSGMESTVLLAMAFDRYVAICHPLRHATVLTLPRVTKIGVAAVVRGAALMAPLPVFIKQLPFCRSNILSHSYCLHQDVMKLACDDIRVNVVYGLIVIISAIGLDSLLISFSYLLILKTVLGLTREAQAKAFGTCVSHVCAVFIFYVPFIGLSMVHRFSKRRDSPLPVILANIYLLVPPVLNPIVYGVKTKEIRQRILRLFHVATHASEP
In short: as §1

OR51E2 (Homo sapiens) = molecular target: T13, OR51E2 (Homo sapiens) (UniProt Q9H255)
T13 sequence (whole entry): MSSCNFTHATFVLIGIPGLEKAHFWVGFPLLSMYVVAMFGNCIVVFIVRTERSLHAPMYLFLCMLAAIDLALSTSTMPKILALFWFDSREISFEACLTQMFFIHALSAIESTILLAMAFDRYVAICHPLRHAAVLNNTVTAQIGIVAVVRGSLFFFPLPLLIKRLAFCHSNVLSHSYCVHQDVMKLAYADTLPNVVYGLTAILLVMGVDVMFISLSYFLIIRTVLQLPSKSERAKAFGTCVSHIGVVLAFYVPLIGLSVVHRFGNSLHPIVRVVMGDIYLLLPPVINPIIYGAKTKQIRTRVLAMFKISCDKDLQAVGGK
In short: as §1

OR51F1 (Homo sapiens) = molecular target: T14, OR51F1 (Homo sapiens) (UniProt A6NGY5)
T14 sequence (whole entry): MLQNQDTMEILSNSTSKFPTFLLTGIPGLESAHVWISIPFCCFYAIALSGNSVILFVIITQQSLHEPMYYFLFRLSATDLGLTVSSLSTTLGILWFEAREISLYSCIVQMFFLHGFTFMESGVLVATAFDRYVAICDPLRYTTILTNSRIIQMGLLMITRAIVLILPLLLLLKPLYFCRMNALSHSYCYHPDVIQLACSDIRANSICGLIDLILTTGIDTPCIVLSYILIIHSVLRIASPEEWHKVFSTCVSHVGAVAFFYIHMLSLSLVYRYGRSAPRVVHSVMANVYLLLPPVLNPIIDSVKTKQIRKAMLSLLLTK
In short: as §1

OR51F2 (Homo sapiens) = molecular target: T15, OR51F2 (Homo sapiens) (UniProt Q8NH61)
T15 sequence (whole entry): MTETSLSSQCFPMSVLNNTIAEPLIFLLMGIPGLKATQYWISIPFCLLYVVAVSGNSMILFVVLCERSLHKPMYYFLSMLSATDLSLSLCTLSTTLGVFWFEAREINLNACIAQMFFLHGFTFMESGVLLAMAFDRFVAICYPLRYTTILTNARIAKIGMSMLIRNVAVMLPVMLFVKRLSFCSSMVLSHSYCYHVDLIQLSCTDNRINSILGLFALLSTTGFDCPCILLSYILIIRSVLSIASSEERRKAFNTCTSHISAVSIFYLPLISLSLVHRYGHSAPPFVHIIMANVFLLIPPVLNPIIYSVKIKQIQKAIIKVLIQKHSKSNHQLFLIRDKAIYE
In short: as §1

OR51G1 (Homo sapiens) = molecular target: T16, OR51G1 (Homo sapiens) (UniProt Q8NGK1)
T16 sequence (whole entry): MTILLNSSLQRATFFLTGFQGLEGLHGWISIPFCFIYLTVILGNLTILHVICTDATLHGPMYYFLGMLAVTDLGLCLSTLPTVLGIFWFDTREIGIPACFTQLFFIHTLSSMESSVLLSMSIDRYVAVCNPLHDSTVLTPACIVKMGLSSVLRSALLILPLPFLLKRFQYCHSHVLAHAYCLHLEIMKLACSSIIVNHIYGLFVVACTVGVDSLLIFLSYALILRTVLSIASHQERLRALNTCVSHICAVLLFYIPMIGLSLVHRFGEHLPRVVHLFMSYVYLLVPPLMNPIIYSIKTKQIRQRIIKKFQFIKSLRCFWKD
In short: as §1

OR51G2 (Homo sapiens) = molecular target: T17, OR51G2 (Homo sapiens) (UniProt Q8NGK0)
T17 sequence (whole entry): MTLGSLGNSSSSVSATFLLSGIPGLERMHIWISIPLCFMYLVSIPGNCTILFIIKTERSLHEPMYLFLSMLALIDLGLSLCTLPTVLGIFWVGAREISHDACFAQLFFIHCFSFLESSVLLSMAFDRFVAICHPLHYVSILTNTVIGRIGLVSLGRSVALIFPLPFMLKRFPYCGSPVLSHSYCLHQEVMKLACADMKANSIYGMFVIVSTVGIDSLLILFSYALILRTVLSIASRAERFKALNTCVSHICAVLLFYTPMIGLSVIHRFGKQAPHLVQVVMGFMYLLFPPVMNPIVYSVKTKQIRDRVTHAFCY
In short: as §1

OR51I1 (Homo sapiens) = molecular target: T18, OR51I1 (Homo sapiens) (UniProt Q9H343)
T18 sequence (whole entry): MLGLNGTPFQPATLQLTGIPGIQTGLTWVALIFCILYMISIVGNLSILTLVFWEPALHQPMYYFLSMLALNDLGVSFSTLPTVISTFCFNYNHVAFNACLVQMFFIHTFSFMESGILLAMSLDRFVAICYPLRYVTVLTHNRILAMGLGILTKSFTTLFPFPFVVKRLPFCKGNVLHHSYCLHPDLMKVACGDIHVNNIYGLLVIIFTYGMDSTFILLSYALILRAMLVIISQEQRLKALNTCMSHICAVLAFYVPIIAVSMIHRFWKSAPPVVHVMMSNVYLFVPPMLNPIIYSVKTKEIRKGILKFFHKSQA
In short: as §1

Measured: odorant receptor agonist call

CCC(S)C(C)CO (configuration not stated)
inactive: all assays above

CC(CO)CS (configuration not stated)
inactive: all assays above

CCCCC(=O)C(C)=O
inactive: OR51B5 (Homo sapiens)

O=c1ccc2ccccc2o1
inactive: OR51B5 (Homo sapiens) | OR51E1 (Homo sapiens) | OR51E2 (Homo sapiens)

CCCCCCCCCCCCCC(=O)O
inactive: OR51B5 (Homo sapiens) | OR51E1 (Homo sapiens)
